PubChem BioAssay AID504325 (Broad Institute, 2011)
Inconclusive results are not listed. Active and inactive are the calls of the source.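 Rule for the calls: active = every replicate test active, with falling signal and half-maximal potency at or below ten times the top dose; inconclusive = replicate tests give conflicting calls; inactive = all tests inactive, or signal shifts the wrong way.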

Legend:
[1] = cytotoxicity in HMLE_sh_eGFP control cells, dose response, counter-screen for breast cancer stem cell project, cell-based, dry powder, set 2 (AID 504325); conditions: HMLE_sh_eGFP viability, CellTiter-Glo luminescence, 72 h; at 30 µM (top of the series)
Method in brief: (§1)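 Assay system: HMLE_sh_eGFP control breast epithelial cell line / Medium: serum-free culture medium / Schedule: ~72 h compound exposure, 37 °C / Detection: luminescent ATP detection, CellTiter-Glo diluted 1:3 in PBS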

[2] = tested on: HMLE_sh_eGFP viability, CellTiter-Glo luminescence, 72 h; experiment: as above
Method in brief: as §1

Compound	activity change, negative = cytotoxic [1]	AC50 [2]
O=C(COc1ccc(Cl)cc1Cl)N/N=C/c1cccs1	13.7% (inactive)	
COc1ccc(/C=C/C(=O)NC2=NCCS2)c(OC)c1	3.11% (inactive)	
CC(C)(C)c1ccc2c(c1)OC(C(=O)N/N=C/c1ccc[nH]1)CO2 (configuration not stated)		15 µM
CC(Oc1ccc(F)cc1Cl)C(=O)N/N=C/c1ccc[nH]1 (configuration not stated)	16.8% (inactive)	
O=C(COc1ccc(Cl)cc1Cl)N/N=C/c1ccco1	5.52% (inactive)	
Cc1csc(NC(=O)/C=C/c2ccc(C(C)C)cc2)n1		2.83 µM
N#Cc1ccccc1OCC(=O)N/N=C/c1ccc[nH]1	-7.45% (inactive)	
CC(C)c1ccc(/C=C/C(=O)NC2=NCCS2)cc1		8.92 µM
CC(C)c1ccc(/C=C/C(=O)Nc2ccccc2)cc1		3.28 µM
Cc1csc(NC(=O)c2ccc(COc3ccccc3)o2)n1		13.3 µM
COc1cc(/C=C/C(=O)NC2=NCCS2)cc(OC)c1OC	0.088% (inactive)	
Cc1ccccc1/C=C/C(=O)NC1=NCCS1	6.57% (inactive)	
Cc1ccccc1NCC(=O)N/N=C/c1ccc[nH]1	7.91% (inactive)	
CC(=O)Oc1ccc(/C=C/C(=O)NC2=NCCS2)cc1	-11.6% (inactive)	
COc1ccc(/C=C/C(=O)NC2=NCCS2)c(OC)c1OC	-0.513% (inactive)	
O=C(COc1ccccc1F)N/N=C/c1ccc[nH]1	1.58% (inactive)	
CC(C)(C)c1ccc2c(c1)OC(C(=O)NN)CO2 (configuration not stated)	15.8% (inactive)	
O=C(/C=C/c1ccc(F)cc1)NC1=NCCS1	-0.331% (inactive)	
O=C(C#Cc1ccccc1)NC1=NCCS1	9.83% (inactive)	
COc1ccc(OC)c(/C=C/C(=O)NC2=NCCS2)c1	2.36% (inactive)	
O=C(N/N=C/c1ccc[nH]1)c1cc2ccccc2o1	13.1% (inactive)	

Compound	activity change, negative = cytotoxic [1]	AC50 [2]
O=C(COc1ccc(Cl)cc1)N/N=C/c1ccc[nH]1	10.5% (inactive)	
O=C(/C=C/c1ccccc1)NC1=NCCS1	-4.89% (inactive)	
O=C(NC1=NCCS1)c1ccc(COc2ccccc2)o1	12.9% (inactive)	
O=C(O)c1ccc(COc2ccccc2)o1	1.43% (inactive)	
CCNC(=O)/C=C/c1ccc(C(C)C)cc1	7.1% (inactive)	
Cn1cncc1/C=N/NC(=O)COc1ccc(Cl)cc1Cl		18.9 µM
Cn1c(C(=O)NC2=NCCS2)cc2ccccc21	6.92% (inactive)	
NNC(=O)COc1ccc(Cl)cc1Cl	-3.9% (inactive)	
Cc1ccc(/C=N/NC(=O)COc2ccc(Cl)cc2Cl)[nH]1		16.9 µM
Cc1ccccc1OCC(=O)N/N=C/c1ccc[nH]1	5.25% (inactive)	
O=C(COc1ccc(Cl)cc1Cl)N/N=C/c1ccc[nH]1	-54.1% (inactive)	
O=C(/C=C/c1cc(Cl)ccc1Cl)NC1=NCCS1	3.58% (inactive)	
O=Cc1ccc[nH]1	7.66% (inactive)	
COc1ccc(CCC(=O)N/N=C/c2ccc[nH]2)cc1	-0.101% (inactive)	
O=C(CCc1ccccc1)NC1=NCCS1	4.67% (inactive)	
COc1ccc(/C=C/C(=O)NC2=NCCS2)cc1OC	-1.05% (inactive)	
CC(C)c1ccc(/C=C/C(=O)O)cc1	16.2% (inactive)	
O=C(N/N=C/c1ccc[nH]1)C1Cc2ccccc2O1 (configuration not stated)	-1.79% (inactive)	
O=C(COc1c(Cl)cc(Cl)cc1Cl)N/N=C/c1ccc[nH]1		27.6 µM
O=C(COc1ccc(Cl)cc1Cl)N/N=C/c1cnc[nH]1	-6.28% (inactive)	
CC(=O)Oc1ccccc1/C=C/C(=O)NC1=NCCS1	0.09% (inactive)	
